Active and inactive are the calls of the source. The calls are words filed in the database; no cut-off is given here.
Columns and labels:
[1] = system: HepG2; assay: Induction of endoplasmic reticulum stress in human HepG2 cells assessed as increase in TRB3 expression at 2 uM measured after 1 to 4 hrs by Western blot analysis; type: functional, cell-based; details: time 1-4 hrs
Summary of the method: (§1)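 HepG2 exposed to 2.0 µM over a time course; Nur77, Bip, p-EIF2a, TRB3 and LC3 levels followed by Western blot of RIPA lysates.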

[2] = system: HepG2; assay: Induction of endoplasmic reticulum stress in human HepG2 cells assessed as increase in p-EIF2a expression at 2 uM measured after 1 to 4 hrs by Western blot analysis; type: functional, cell-based; details: time 1-4 hrs; summary of the method: as §1
[3] = system: HepG2; assay: Induction of endoplasmic reticulum stress in human HepG2 cells assessed as increase in bip protein expression incubated for 12 hrs by Western blot analysis; type: functional, cell-based; details: dose 0.5-2 µM
Summary of the method: (§2)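 HepG2, QGY-7703 and SMMC-7721 treated with graded concentrations for 12 h. Lysed in RIPA with inhibitors; 40-80 µg protein separated by SDS-PAGE, blotted to nitrocellulose, blocked 1 h in 5% milk, primary antibodies overnight (LC3, Beclin1, Bip, CHOP, TRB3), HRP secondaries, chemiluminescence.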

[4] = system: SMMC-7721; assay: Induction of endoplasmic reticulum stress in human SMMC-7721 cells assessed as increase in CHOP protein expression incubated for 12 hrs by Western blot analysis; type: functional, cell-based; details: dose 0.5-2 µM; summary of the method: as §2
[5] = system: HepG2; assay: Induction of autophagy in human HepG2 cells assessed as LC3-II expression at 2 uM pretreated with ER stress inhibitor, 4-PBA for 2 hrs followed by incubation with compound for 12 hrs by Western blot analysis; type: functional, cell-based
Summary of the method: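 HepG2 grown to confluence, pretreated 2 h with 2 mM 4-PBA, then exposed to test compound for a further 12 h; Western blot for PARP, cleaved caspase-3/-9, Bcl-2, Bax, Bip, EIF2a, TRB3 and LC3.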

[6] = system: HepG2; assay: Disruption of mitochondrial membrane potential in human HepG2 cells assessed as red fluorescence intensity at 2 uM incubated for 12 hrs by JC-1 staining based flow cytometry (reference value: 23598 units); type: functional
[7] = system: HepG2; assay: Induction of apoptosis in human HepG2 cells assessed as cleaved caspase-9 expression at 2 uM pretreated with autophagy inhibitor, 3-methyladenine for 2 hrs followed by incubation with compound for 12 hrs by Western blot analysis; type: functional, cell-based
Summary of the method: (§3)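 HepG2 cells grown to confluence were pretreated 2 h with 2 mM 3-MA (autophagy inhibitor) or 2 mM 4-PBA (ER stress inhibitor), then exposed to compound for 12 h. Proteins (40–80 µg, RIPA lysate) were resolved by SDS-PAGE and blotted for PARP, cleaved caspase-3/-9, Bcl-2 and Bax, with chemiluminescent detection.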

[8] = system: HepG2; assay: Induction of apoptosis in human HepG2 cells transfected with shRNA assessed as late apoptotic cells at 2 uM incubated for 12 hrs by Annexin V-FITC/PI staining based flow cytometry (reference value: 2.18%); type: functional
[9] = target: T1, Nuclear receptor subfamily 4immunitygroup A member 1 (Homo sapiens, UniProt P22736); assay: Binding affinity to Nur77 ligand binding domain (unknown origin) assessed as fast association/dissociation kinetics by surface plasmon resonance analysis; details: filed as modulator
Summary of the method: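 SPR with Nur77-LBD, analyte injected at a series of concentrations; KD (equilibrium dissociation constant) and association/dissociation kinetics derived from the sensorgrams.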

[10] = system: QGY-7703; assay: Induction of autophagy in human QGY-7703 cells assessed as increase in LC3-II expression measured after 12 hrs by Western blot analysis; type: functional, cell-based; details: dose 0.5-2 µM; summary of the method: as §2
[11] = system: QGY-7703; assay: Inhibition of colony formation in human QGY-7703 cells at 2 uM incubated for 24 hrs measured after cell culturing for 15 days in normal medium by crystal violet staining based assay; type: functional; details: time 16.0 day
Summary of the method: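 500 HepG2, QGY-7703 or SMMC-7721 cells per well allowed to attach 24 h, exposed to DMSO or 2.0 µM for 24 h, then grown 15 days in plain medium. Colonies fixed 30 min in 4% paraformaldehyde, stained 15 min with 0.1% crystal violet, photographed and counted.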

[12] = Toxicity in BALB/c mouse xenografted with human HepG2 cells assessed as effect on body weight at 10 to 20 mg/kg/day, ip administered for 15 days; type: organism-based; details: in vivo, 360 h, dose 10-20 mg/kg/day, time 15 day
Summary of the method: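 Male Balb/c mice, 4 weeks old, injected subcutaneously in the flank with 5×10^6 HepG2 cells. At about 100 mm³, 15 mice randomized into vehicle, 10 and 20 mg/kg groups. Dosed i.p. once daily for 15 days. Tumour size and body weight measured daily; mice euthanized at the end.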

[13] = target: T1, Nuclear receptor subfamily 4immunitygroup A member 1; assay: Modulation of Nur77 in human HepG2 cells assessed as induction of nuclear […] pretreated with nuclear export inhibitor, LMB followed by incubation with compound for 12 hrs by fluorescence microscopic analysis; type: cell-based
[14] = system: HepG2; assay: Induction of apoptosis in human HepG2 cells assessed as cleaved caspase-3 expression at 2 uM pretreated with ER stress inhibitor, 4-PBA for 2 hrs followed by incubation with compound for 12 hrs by Western blot analysis; type: functional, cell-based; summary of the method: as §3
[15] = system: HepG2; assay: Induction of endoplasmic reticulum stress in Nur77 […] human HepG2 cells assessed as CHOP protein expression at 2 uM incubated for 6 to 12 hrs by Western blot analysis; type: functional, cell-based; details: time 6-12 hrs
Summary of the method: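 HepG2 and shNur77 HepG2 exposed to DMSO or 2.0 µM for 6 and 12 h; lysates immunoblotted for TRB3, Bip, CHOP and Nur77 (SDS-PAGE, nitrocellulose, overnight primary antibodies, HRP secondary, chemiluminescence).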

[16] = system: SMMC-7721; assay: Induction of apoptosis in human SMMC-7721 cells assessed as increase in cleaved PARP level at 0.5 to 2 uM incubated for 12 hrs by Western blot analysis; type: functional, cell-based; details: dose 0.5-2 µM
Summary of the method: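 QGY-7703 (RPMI 1640, 10% FBS) and SMMC-7721 (DMEM) cells at 37 °C, 5% CO2, treated with graded concentrations for 12 h. RIPA lysates (40-80 µg protein) run on SDS-PAGE, transferred to nitrocellulose, immunoblotted for cleaved PARP; chemiluminescence read-out.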

[17] = system: HepG2; assay: Induction of autophagy in Nur77 knockout human HepG2 cells assessed as increase in GFP-LC3 puncta formation at 2 uM after 6 hrs by fluorescence microscopic method; type: functional, cell-based
Summary of the method: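 HepG2, or HepG2 and shNur77 HepG2, transfected with GFP-LC3, then given vehicle or 2.0 µM for 6 h; GFP-LC3 puncta visualised by fluorescence microscopy alongside phase-contrast images.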

T1 sequence (P22736 whole entry, the tested form may be a part): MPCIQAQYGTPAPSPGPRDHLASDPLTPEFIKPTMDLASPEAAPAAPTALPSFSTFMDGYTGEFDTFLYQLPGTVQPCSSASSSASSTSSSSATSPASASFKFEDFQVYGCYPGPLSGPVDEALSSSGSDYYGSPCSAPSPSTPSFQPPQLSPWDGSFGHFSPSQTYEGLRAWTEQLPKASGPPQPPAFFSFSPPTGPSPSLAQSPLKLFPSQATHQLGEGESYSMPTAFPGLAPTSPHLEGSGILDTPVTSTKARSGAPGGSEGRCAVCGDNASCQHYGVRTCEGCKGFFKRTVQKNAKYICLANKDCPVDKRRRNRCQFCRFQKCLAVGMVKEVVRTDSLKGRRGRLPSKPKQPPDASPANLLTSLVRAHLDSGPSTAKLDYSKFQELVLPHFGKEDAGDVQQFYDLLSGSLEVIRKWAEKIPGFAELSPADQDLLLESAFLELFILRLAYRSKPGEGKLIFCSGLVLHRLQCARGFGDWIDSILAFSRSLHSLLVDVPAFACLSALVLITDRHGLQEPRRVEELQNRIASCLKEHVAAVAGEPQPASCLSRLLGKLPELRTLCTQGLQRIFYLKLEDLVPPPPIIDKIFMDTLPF

Activity [9]: Active
Activity [13]: inactive
SMILES: COc1cccc2c(Nc3ccc4[nH]c(C(=O)N/N=C/c5ccc(SC)cc5)cc4c3)cc(C)nc12
Activity [1]: Active
Activity [2]: Active
Activity [3]: Dose-dependent effect
Activity [4]: Dose-dependent effect
Activity [5]: inactive
Activity [6]: 10298 U
Activity [7]: inactive
Activity [8]: 23%
Activity [10]: Dose-dependent effect
inhibition [11]: Active
Activity [12]: Non-Toxic
Activity [14]: inactive
Activity [15]: inactive
Activity [16]: Dose-dependent effect
Activity [17]: inactive

From ChEMBL document CHEMBL4765399, “Design, synthesis, and biological evaluation of 5-((8-methoxy-2-methylquinolin-4-yl)amino)-1H-indole-2-carbohydrazide derivatives as novel Nur77 modulators” (Eur J Med Chem, 2020)
